One test concerns Staphylococcus aureus. Kind of test: Antimicrobial activity against Staphylococcus aureus ATCC 29213 at 200 ug/disk. It counts as functional. The settings on record: read-out: IZ. The method in brief:
(§1)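 Standard disk diffusion assay with 200 µg of compound applied per disk. Activity was read as the diameter (mm) of the zone of growth inhibition around the disk.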

The subject of the next test is Bacillus subtilis. Kind of test: Antimicrobial activity against Bacillus subtilis ATCC 6051 at 200 ug/disk. It counts as functional. The note with it: read-out: IZ. The method in brief: as §1
The subject of another test is Candida albicans. Kind of test: Antimicrobial activity against Candida albicans ATCC 90029 at 200 ug/disk. It counts as functional, organism-based. The method in brief: as §1

Calls of active or inactive are those of the source. The calls are words filed in the database; no cut-off is given here.

For `C=C(COC(C)=O)[C@@]12O[C@@H]1[C@@]1(C)C(=C[C@H]2O)C=C[C@@H](O)[C@@H]1C` [PHOMADECALIN B], the zone of inhibition at 200 µg/disc in the test on Staphylococcus aureus is 8 mm; with Bacillus subtilis, 10 mm. For the same molecule, in the test on Candida albicans, the outcome was inactive.
For `C=C(CO)[C@@]12O[C@@H]1[C@@]1(C)C(=C[C@H]2O)C=C[C@@H](O)[C@@H]1C` [PHOMADECALIN D], the zone of inhibition at 200 µg/disc worked out at 8 mm with Staphylococcus aureus and 9 mm with Bacillus subtilis. Further, the result with Candida albicans was inactive.
For `C=C(CO)[C@@]12O[C@@H]1[C@@]1(C)C(=C[C@H]2O)C=CC[C@@H]1C` [PHOMADECALIN A], in that order: 10 mm, 18 mm and “inactive”.
Take `C=C(CO)[C@@]12O[C@@H]1[C@@]1(C)C(=C[C@H]2O)C=CC(=O)[C@@H]1C` [PHOMADECALIN C]: in the test with Bacillus subtilis, the zone of inhibition at 200 µg/disc is 12 mm.

(Values after ChEMBL document CHEMBL1148107, “Phomadecalins A-D and phomapentenone A: new bioactive metabolites from Phoma sp. NRRL 25697, a fungal colonist of Hypoxylon stromata” (2002).)
